Experiment [1] can be described thus: inhibitors of TNFa-induced NFkB p65 translocation, primary screen, imaging, HUVEC, MLSMR starter and 10KST1 sets (AID 438;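 active = inhibition above 20% together with a positive visual image hit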;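 also: compound added about 3h40 before a 20 min TNFalpha stimulation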;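 as to inhibition: signal is the nuclear over cytoplasmic p65 intensity ratio per well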). Conditions: HUVEC TNFa-induced p65 nuclear translocation; cell count: measured here: nuclei count (cytotoxicity indicator), at 2.08 µM; inhibition: at 2 µM, stronger effect = higher value, 0% TNFa-plus-vehicle, 100% no-TNFa wells.
Experiment [2] is described as follows: endothelial E-selectin expression blockers – imaging, HUVEC, immunofluorescence, MLSMR starter and 10KST1 sets, primary screen (AID 487;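 active = visually confirmed hit in the image check and inhibition above 20%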;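 as to inhibition: signal is fraction of cell area covered by stained E-selectin grains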;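 as to nuclei count: 100% = median nuclei count of all wells on the same plate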). Conditions: HUVEC TNFalpha-induced E-selectin immunofluorescence imaging, at 2 µM; inhibition: stronger effect = higher value; nuclei count: measured here: cell number, toxicity.
Experiment [3] can be described thus: Primary imaging screen for DUSP6 inhibitors that restore phospho-Erk in transfected HeLa cells, chemical complementation (AID 609;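 active = compounds giving at least 50% inhibition in the cell-based MKP-3 phosphatase rescue imaging test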;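 as to inhibition: phospho-Erk level distribution per well compared with pooled transfected vehicle control wells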). Conditions: HeLa MKP-3 transfected, phospho-Erk imaging KS statistic, at 10 µM, cells stimulated with TPA for 15 min.
The target in experiment [4] is Dual specificity protein phosphatase 6 (Homo sapiens) (UniProt Q16828). The description is as above. Conditions: HeLa MKP-3 transfected, phospho-Erk imaging KS statistic; at 10 µM; stronger effect = higher value; cells stimulated with TPA for 15 min.
Dual specificity protein phosphatase 6 (Homo sapiens), sequence (Q16828 whole entry, looked up): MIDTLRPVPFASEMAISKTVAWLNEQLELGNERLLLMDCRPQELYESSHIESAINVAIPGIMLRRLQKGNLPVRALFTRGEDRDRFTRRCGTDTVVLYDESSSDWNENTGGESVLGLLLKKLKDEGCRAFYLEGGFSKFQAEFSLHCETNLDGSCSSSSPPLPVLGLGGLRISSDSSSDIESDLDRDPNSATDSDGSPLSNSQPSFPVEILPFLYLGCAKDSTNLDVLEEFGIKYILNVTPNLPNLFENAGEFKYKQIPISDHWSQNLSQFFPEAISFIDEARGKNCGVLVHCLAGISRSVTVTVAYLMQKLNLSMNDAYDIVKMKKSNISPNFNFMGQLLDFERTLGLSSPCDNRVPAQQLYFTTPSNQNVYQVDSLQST
Experiment [5] concerns the target Voltage-gated potassium channel subunit beta-2 (Rattus norvegicus) (UniProt P62483). In words: inhibitors of rat Kvbeta2 reductase activity – biochemical, NADPH fluorescence, primary screen (AID 622;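 active = fluorescence slope higher than the sample average by over 3 SD, cut at about -0.22 in these data, passing the limit was not always enough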;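 also: slope of raw intensity against log time taken from 70 to 1610 s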). The settings on record: recombinant KvBeta, 4-cyanobenzaldehyde reduction, at 10 µM, stronger effect = higher value.
For experiment [6] the target is unchanged. In words: enhancers of rat Kvbeta2 NADPH turnover – biochemical, NADPH fluorescence, primary screen (AID 623;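 active = NADPH fluorescence slope more negative than the mean of all samples by about 3 SD, 99.7% confidence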;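 also: fluorescence intensity change per second fitted from 20 to 320 s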). The settings on record: Recombinant KvBeta, NADPH fluorescence decrease slope, 10 min; at 10 µM; stronger effect = lower value.
In experiment [7] the target is Alpha-2C adrenergic receptor (Homo sapiens) (UniProt P18825). Briefly: compounds altering alpha2C-coupled GIRK flux – cell-based, HEK293 alpha2C/GIRK1/2, thallium flux, primary screen (AID 624;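 active = fluorescence slope after compound addition differing from the mean of all screened samples at 99.7% confidence, in either direction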;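 also: slope of fluorescence ratio to pre-addition baseline per second over 15 to 24 s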). Conditions: thallium flux BTC fluorescence, at 10 µM, actives lie on both sides.
Alpha-2C adrenergic receptor (Homo sapiens), sequence (P18825 whole entry, looked up): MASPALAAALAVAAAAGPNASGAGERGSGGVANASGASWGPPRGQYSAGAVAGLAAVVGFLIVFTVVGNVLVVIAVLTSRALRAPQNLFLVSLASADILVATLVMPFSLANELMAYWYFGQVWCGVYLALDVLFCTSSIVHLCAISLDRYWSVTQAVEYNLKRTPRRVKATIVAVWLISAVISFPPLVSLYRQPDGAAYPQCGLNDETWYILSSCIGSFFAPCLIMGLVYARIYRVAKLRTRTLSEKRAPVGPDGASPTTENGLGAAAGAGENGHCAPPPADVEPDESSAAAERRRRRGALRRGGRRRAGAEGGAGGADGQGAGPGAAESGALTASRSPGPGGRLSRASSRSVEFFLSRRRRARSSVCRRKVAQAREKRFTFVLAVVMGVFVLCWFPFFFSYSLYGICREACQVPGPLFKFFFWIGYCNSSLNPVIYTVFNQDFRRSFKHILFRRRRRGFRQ
The nature of experiment [8]: inhibitors of larval lipid processing in zebrafish, primary screen, whole organism, PED6 fluorescence, gall bladder and intestine (AID 686;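 active = a full or partial loss of lipid-probe fluorescence in the fish gall bladder, intestine or both, judged by eye; inactive = no fluorescence loss, or compound toxic to the fish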;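 also: larvae 5 to 7 days old with five fish per well; signal comes from phospholipase A2 cleavage of quenched PED6 carried via bile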). The settings on record: Zebrafish larvae PED6 lipid processing, fluorescence scoring; screened at 20 µM (by protocol). The gist of the method: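 Incubation: overnight exposure of larvae to compound plus PED6 / Test system: live zebrafish larvae aged 5-7 days, whole organism / Amount: 5 larvae per well / Read-out basis: visual per-well fluorescence inhibition score / Signal: visual fluorescence microscopy scoring of gall bladder, gut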

Experiment [9] is described as follows: loss of swimming-algae plug formation – whole organism, Chlamydomonas reinhardtii, WT vs cilia-less mutant, absorbance, 96-well, primary screen (AID 463189).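 Also: 0% = wild type cc124 cells in DMSO and 100% = ciliumless bld1 mutant cells.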 Conditions: Chlamydomonas reinhardtii gravitaxis, OD600 absorbance, 2 days; at 10 µM; stronger effect = higher value.
[10] abbreviates: measured here: cell density z-score.
Where [11] appears, read: measured here: nuclear c-Myc green intensity z-score.
Setting [12] is: measured here: nuclear pErk red intensity z-score, stronger effect = higher value.

Structures are written as SMILES. Activity calls are given as the source filed them.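 The calls were made as follows, unless noted: active = inhibition at or above 50% relative to wild type and mutant plate controls; inactive = inhibition below 50%.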

Voltage-gated potassium channel subunit beta-2 (Rattus norvegicus), sequence (P62483 whole entry, looked up): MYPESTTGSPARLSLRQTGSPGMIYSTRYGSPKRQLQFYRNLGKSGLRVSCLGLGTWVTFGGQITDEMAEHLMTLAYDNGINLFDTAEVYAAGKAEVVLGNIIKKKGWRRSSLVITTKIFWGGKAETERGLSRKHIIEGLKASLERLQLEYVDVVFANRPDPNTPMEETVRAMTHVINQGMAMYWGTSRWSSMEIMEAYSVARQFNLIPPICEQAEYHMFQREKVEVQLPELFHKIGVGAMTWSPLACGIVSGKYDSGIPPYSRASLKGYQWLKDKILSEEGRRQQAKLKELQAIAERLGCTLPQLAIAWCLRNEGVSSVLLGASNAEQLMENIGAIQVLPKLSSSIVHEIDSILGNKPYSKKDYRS

As to `Cc1cccc(OCC(=O)N2CCC(N3CCOCC3)CC2)c1`, the cell count in experiment [1] came to 356. Besides, the inhibition in [1] was -12.6% (inactive); in [2], -156% (inactive); in experiment [4], 17% (inactive); in experiment [9], 11.3% (inactive). This compound showed a nuclei count in [2] of 149%. The z-score in experiment [3] (setting [10]) was 2.22; in experiment [3] (setting [11]) it was -1.72; in experiment [3] (setting [12]), 0.299. The fluorescence slope in [5] is -0.406 (inactive). Also, the NADPH fluorescence slope in [6] was -4.5e-05 (inactive). For the same compound, the slope in experiment [7] is 0.00455 (inactive). In experiment [8], the compound was called inactive.

Turning to `O=C(c1ccco1)N1CCN(CCOCCOc2cccc3ccccc23)CC1`, in experiment [1], the cell count amounted to 473. For the same compound, the inhibition in experiment [1] was -5.4% (inactive); in [2], -81.6% (inactive); in experiment [4], -2.07% (inactive); in experiment [9] it was 16.4% (inactive). The same compound showed a nuclei count in experiment [2] of 121%. Besides, the z-score was -1.67 in experiment [3] (setting [10]), -0.183 in experiment [3] (setting [11]) and 1.98 in experiment [3] (setting [12]). Further, the fluorescence slope in [5] is -0.504 (inactive). Also, in [6], the NADPH fluorescence slope is -0.000107 (inactive). In addition, the slope in experiment [7] was 0.00477 (inactive). The compound was classed as inactive in experiment [8].

With `CCOC(=O)CSc1nc(NC#N)nc(N(CC)CC)n1`, the cell count in experiment [1] was 650. Further, the inhibition in experiment [1] is -7.6% (inactive); in [2], -42.9% (inactive); in [4], 13.2% (inactive); in [9], -12.7% (inactive). Further, in experiment [2], the nuclei count stood at 165%. Further, the z-score in [3] (setting [10]) was -0.121; in experiment [3] (setting [11]) it was -0.374; in [3] (setting [12]) it was -1.34. In addition, the fluorescence slope in [5] is -0.51 (inactive). Also, the NADPH fluorescence slope in [6] is -9.5e-05 (inactive). For the same compound, in experiment [7], the slope is 0.0053 (inactive). For the same compound, the compound was classed as inactive in experiment [8].

On to `COc1ccccc1C(=O)N1CCCC1(C#N)c1ccccc1` (stereo unspecified), for which, in experiment [1], the cell count came to 653. Also, the inhibition in experiment [1] was 1.8% (inactive); in [2], -44.9% (inactive); in experiment [4], -6.48% (inactive); in [9] it was 13% (inactive). In experiment [2], this compound came in with a nuclei count of 121%. The figures for the z-score in experiment [3] (setting [10]), in [3] (setting [11]) and in [3] (setting [12]) were -0.569, -0.677 and -0.674, respectively. The fluorescence slope in experiment [5] was -0.475 (inactive). Moreover, the NADPH fluorescence slope in experiment [6] is -0.000294 (inactive). For the same compound, the slope in experiment [7] is 0.00555 (inactive). For the same compound, in experiment [8], the compound was classed as inactive.

As to `CCCSc1nc(N2CCCC2)c2c(c1C#N)CC(C)(C)OC2`, the cell count in [1] stood at 521. The inhibition in [1] is -7.7% (inactive); in [2], -153% (inactive); in experiment [4], 36.9% (inactive); in [9], 9.15% (inactive). In experiment [2], the nuclei count is 173%. Moreover, the z-score in experiment [3] (setting [10]) is 1.7; in experiment [3] (setting [11]), -1.87; in [3] (setting [12]), -0.14. In addition, the fluorescence slope in experiment [5] is -0.322 (inactive). Further, in experiment [6], the NADPH fluorescence slope was 4.6e-06 (inactive). Moreover, in [7], the slope is 0.00655 (inactive). In [8], the result was inactive.

As for `CC(C)(C)OC(=O)NCCC(=O)Oc1ccc2ccc(=O)oc2c1`, the cell count in experiment [1] was 499. In addition, the inhibition in [1] is -1.3% (inactive); in experiment [2] it was -209% (inactive); in [4], -11% (inactive); in [9] it was 16.5% (inactive). The compound further gave a nuclei count in [2] of 185%. Besides, the z-score in experiment [3] (setting [10]) stood at 0.0263; in experiment [3] (setting [11]), 0.375; in [3] (setting [12]), 0.541. In addition, in experiment [5], the fluorescence slope is -0.362 (inactive). The NADPH fluorescence slope in [6] was -2.1e-05 (inactive). The slope in experiment [7] was 0.00495 (inactive). Also, the compound was called inactive in [8].

As to `COc1ccc(OC)c(C2=Nn3c(nnc3-c3ccco3)SC2)c1`, the cell count in experiment [1] was 675. Further, the inhibition in [1] was 1.9% (inactive); in [2] it was -139% (inactive); in [4], -2.47% (inactive); in [9], -10.3% (inactive). In experiment [2], this compound showed a nuclei count of 150%. Also, the values for the z-score in experiment [3] (setting [10]), in experiment [3] (setting [11]) and in [3] (setting [12]) were -0.0454, 1.22 and 0.484, respectively. In addition, the fluorescence slope in experiment [5] is -0.399 (inactive). Also, the NADPH fluorescence slope in experiment [6] is -0.000127 (inactive). Besides, in [7], the slope was 0.00666 (inactive). The result in [8] was inactive.

With `Clc1ccc(SCc2cn3ccsc3n2)cc1`, the cell count in experiment [1] came out at 516. The inhibition in [1] was -11.3% (inactive); in experiment [2], -61.5% (inactive); in experiment [4] it was -11% (inactive); in [9] it was 31.1% (inactive). The same compound registered a nuclei count in [2] of 170%. In addition, the z-score in experiment [3] (setting [10]) was -0.751; in experiment [3] (setting [11]), 0.432; in [3] (setting [12]), -0.146. The fluorescence slope in [5] was -0.476 (inactive). In addition, the NADPH fluorescence slope in [6] is -0.000195 (inactive). For the same compound, the slope in experiment [7] is 0.0044 (inactive). Further, the outcome in experiment [8] was inactive.

For `COc1ccc(/C(O)=C2/C(=O)C(=O)N(CCCN(C)C)C2c2cccc(Cl)c2)cc1OC` (stereo unspecified), in experiment [1], the cell count is 382. Moreover, the inhibition in experiment [1] is -1.1% (inactive); in experiment [2], -135% (inactive); in experiment [4], 3.66% (inactive); in experiment [9], 0.268% (inactive). The same compound displayed a nuclei count in experiment [2] of 155%. In addition, the results for the z-score in experiment [3] (setting [10]), in experiment [3] (setting [11]) and in experiment [3] (setting [12]) were -1.5, 0.328 and 0.495, respectively. In addition, in [5], the fluorescence slope was -0.393 (inactive). Also, the NADPH fluorescence slope in experiment [6] is -5.4e-05 (inactive). Besides, the slope in experiment [7] was 0.00697 (inactive). Besides, the compound was called inactive in [8].

As to `CCCOc1ccc(-c2nnc(N)s2)cc1`, the cell count in experiment [1] was 608. Besides, the inhibition is -13.2% (inactive) in experiment [1], -31.6% (inactive) in [2], -4.27% (inactive) in [4] and -0.862% (inactive) in experiment [9]. The same compound came in with a nuclei count in experiment [2] of 164%. The z-score in experiment [3] (setting [10]) was 0.463; in [3] (setting [11]) it was 0.84; in experiment [3] (setting [12]) it was -0.902. Also, the fluorescence slope in experiment [5] was -0.403 (inactive). Moreover, the NADPH fluorescence slope in experiment [6] was -6.2e-05 (inactive). Also, the slope in experiment [7] was 0.00732 (inactive). For the same compound, in experiment [8], the call was inactive.

In the case of `Cc1ccc(N(CN2C(=O)NC(C)(C)C2=O)CN2C(=O)NC(C)(C)C2=O)cc1`, in experiment [1], the cell count stood at 465. The inhibition in experiment [1] was 5.9% (inactive); in experiment [2], -355% (inactive); in experiment [4], 2.71% (inactive); in experiment [9], 5.64% (inactive). Also, the nuclei count in experiment [2] amounted to 156%. Also, the z-score in [3] (setting [10]) turned out to be 0.539; in experiment [3] (setting [11]) it was 0.101; in experiment [3] (setting [12]) it was 0.322. In addition, the fluorescence slope in [5] was -0.315 (inactive). Also, the NADPH fluorescence slope in [6] is -9.5e-06 (inactive). In addition, the slope in experiment [7] is 0.00542 (inactive). Further, the result in [8] was inactive.

Take `CCOP(=O)(c1ccccc1)c1nc(-c2ccc(F)cc2)oc1N1CCCCC1` (stereo unspecified): the cell count in [1] stood at 658. In addition, the inhibition in experiment [1] is 1.8% (inactive); in [2], -100% (inactive); in experiment [4] it was 4.25% (inactive); in experiment [9] it was 2.55% (inactive). This compound also came in with a nuclei count in experiment [2] of 136%. In addition, the z-score is 0.739 in experiment [3] (setting [10]), -0.227 in experiment [3] (setting [11]) and 1.53 in [3] (setting [12]). For the same compound, the fluorescence slope in experiment [5] is -0.529 (inactive). For the same compound, the NADPH fluorescence slope in experiment [6] was -0.000105 (inactive). In [7], the slope is 0.00389 (inactive). The compound was called inactive in experiment [8].
